ChEMBL document CHEMBL5303300, “EUbOPEN Chemogenomics Library - Multiplex” (2023)
Values joined by “and” are separate entries in the source; they are usually repeats but may differ in a detail not shown here. Equal entries are not always repeated.

System: U2OS
Assay: Multiplex assay against U2OS
Format: toxicity, cell-based
Settings: human, number of replicates 2
In short: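 Hoechst33342, BioTracker Green Microtubule Cytoskeleton Dye, MitoTracker Red and Annexin V Alexa Fluor 680 were added to live cells at seeding, and imaging on a CQ1 microscope at 37°C and 5% CO2 followed compound addition. Gating by CellPathfinder machine learning separated cells into Hoechst high-intensity objects or normal cells, then normal cells into healthy, pyknosed or fragmented nuclei, then pyknosed cells into mitotic or apoptotic. Per cents of healthy-nucleus cells are reported for the tubulin, mitochondrial-mass and membrane-permeability phenotypes.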

[1] = 12 h, 1 µM, compound concentration 1 uM
[2] = 12 h, 10 µM, compound concentration 10 uM
[3] = 24 h, 1 µM, compound concentration 1 uM
[4] = 24 h, 10 µM, compound concentration 10 uM
[5] = 48 h, 1 µM, compound concentration 1 uM
[6] = 48 h, 10 µM, compound concentration 10 uM

SMILES: C=CC(=O)Nc1ccc2[nH]c(=O)n(C3CCN(Cc4ccc(-c5ccc6c(c5)NC(=O)CO6)cc4)CC3)c2c1 [RL2578]
- Population Fragmented Nuclei (%) [1]: 5% and 4%
- Population Healthy Nuclei (%) [1]: 66% and 83%
- Population Hoechst High Intensity Objects (%) [1]: 0%
- Population Mitochondria Different-Phenotype (%) [1]: 4% and 0%
- Population Normal (%) [1]: 100%
- Population Pyknosed Nuclei (%) [1]: 27% and 11%
- Population Tubulin-Different-Phenotype (%) [1]: 58% and 84%
- Population Apoptotic (%) [2]: 66%
- Population Fragmented Nuclei (%) [2]: 18% and 9%
- Population Healthy Nuclei (%) [2]: 57% and 80%
- Population Hoechst High Intensity Objects (%) [2]: 0%
- Population Membrane Permeable-Phenotype (%) [2]: 13% and 7%
- Population Mitochondria Different-Phenotype (%) [2]: 13% and 30%
- Population Mitotic Cells (%) [2]: 33%
- Population Normal (%) [2]: 100%
- Population Pyknosed Nuclei (%) [2]: 23% and 9%
- Population Tubulin-Different-Phenotype (%) [2]: 31% and 46%
- Population Apoptotic (%) [3]: 85% and 74%
- Population Fragmented Nuclei (%) [3]: 8% and 4%
- Population Healthy Nuclei (%) [3]: 75% and 86%
- Population Hoechst High Intensity Objects (%) [3]: 0%
- Population Membrane Permeable-Phenotype (%) [3]: 11% and 1%
- Population Mitochondria Different-Phenotype (%) [3]: 8% and 2%
- Population Mitotic Cells (%) [3]: 14% and 25%
- Population Normal (%) [3]: 100%
- Population Pyknosed Nuclei (%) [3]: 15% and 9%
- Population Tubulin-Different-Phenotype (%) [3]: 76% and 87%
- Population Apoptotic (%) [4]: 61% and 54%
- Population Fragmented Nuclei (%) [4]: 9% and 8%
- Population Healthy Nuclei (%) [4]: 54% and 78%
- Population Hoechst High Intensity Objects (%) [4]: 1% and 0%
- Population Membrane Permeable-Phenotype (%) [4]: 0% and 5%
- Population Mitotic Cells (%) [4]: 38% and 45%
- Population Normal (%) [4]: 98% and 99%
- Population Pyknosed Nuclei (%) [4]: 35% and 12%
- Population Tubulin-Different-Phenotype (%) [4]: 39% and 47%
- Population Apoptotic (%) [5]: 83% and 70%
- Population Healthy Nuclei (%) [5]: 68% and 90%
- Population Hoechst High Intensity Objects (%) [5]: 0%
- Population Membrane Permeable-Phenotype (%) [5]: 8% and 0%
- Population Mitochondria Different-Phenotype (%) [5]: 4% and 0%
- Population Mitotic Cells (%) [5]: 16% and 30%
- Population Normal (%) [5]: 100%
- Population Pyknosed Nuclei (%) [5]: 16% and 6%
- Population Tubulin-Different-Phenotype (%) [5]: 80% and 84%
- Population Apoptotic (%) [6]: 76% and 68%
- Population Fragmented Nuclei (%) [6]: 13% and 10%
- Population Healthy Nuclei (%) [6]: 53% and 70%
- Population Hoechst High Intensity Objects (%) [6]: 0% and 1%
- Population Membrane Permeable-Phenotype (%) [6]: 10% and 5%
- Population Mitochondria Different-Phenotype (%) [6]: 7% and 18%
- Population Mitotic Cells (%) [6]: 23% and 31%
- Population Normal (%) [6]: 100% and 98%
- Population Pyknosed Nuclei (%) [6]: 32% and 19%
- Population Tubulin-Different-Phenotype (%) [6]: 71% and 59%

SMILES: C[C@@H](OC[C@@]1(c2ccccc2)CC[C@]2(CCC(=O)N2)CN1)c1cc(C(F)(F)F)cc(C(F)(F)F)c1 [ROLAPITANT]
- Population Apoptotic (%) [1]: 20% and 40%
- Population Fragmented Nuclei (%) [1]: 11% and 3%
- Population Healthy Nuclei (%) [1]: 73% and 86%
- Population Hoechst High Intensity Objects (%) [1]: 0%
- Population Membrane Permeable-Phenotype (%) [1]: 4% and 1%
- Population Mitochondria Different-Phenotype (%) [1]: 0%
- Population Mitotic Cells (%) [1]: 80% and 59%
- Population Normal (%) [1]: 100%
- Population Pyknosed Nuclei (%) [1]: 14% and 9%
- Population Tubulin-Different-Phenotype (%) [1]: 76% and 86%
- Population Apoptotic (%) [2]: 37% and 50%
- Population Healthy Nuclei (%) [2]: 85% and 71%
- Population Hoechst High Intensity Objects (%) [2]: 0%
- Population Membrane Permeable-Phenotype (%) [2]: 1% and 5%
- Population Mitochondria Different-Phenotype (%) [2]: 0% and 5%
- Population Mitotic Cells (%) [2]: 62% and 50%
- Population Normal (%) [2]: 99% and 100%
- Population Pyknosed Nuclei (%) [2]: 8% and 7%
- Population Tubulin-Different-Phenotype (%) [2]: 87% and 30%
- Population Apoptotic (%) [3]: 100% and 52%
- Population Fragmented Nuclei (%) [3]: 7% and 2%
- Population Healthy Nuclei (%) [3]: 90% and 87%
- Population Hoechst High Intensity Objects (%) [3]: 0%
- Population Membrane Permeable-Phenotype (%) [3]: 0% and 1%
- Population Mitochondria Different-Phenotype (%) [3]: 0% and 1%
- Population Normal (%) [3]: 100%
- Population Pyknosed Nuclei (%) [3]: 2% and 9%
- Population Tubulin-Different-Phenotype (%) [3]: 77% and 90%
- Population Apoptotic (%) [4]: 48% and 50%
- Population Healthy Nuclei (%) [4]: 89% and 77%
- Population Hoechst High Intensity Objects (%) [4]: 0%
- Population Membrane Permeable-Phenotype (%) [4]: 0% and 3%
- Population Mitochondria Different-Phenotype (%) [4]: 0% and 3%
- Population Mitotic Cells (%) [4]: 51% and 50%
- Population Normal (%) [4]: 99% and 100%
- Population Pyknosed Nuclei (%) [4]: 7% and 5%
- Population Tubulin-Different-Phenotype (%) [4]: 91% and 35%
- Population Apoptotic (%) [5]: 40% and 48%
- Population Fragmented Nuclei (%) [5]: 5% and 1%
- Population Healthy Nuclei (%) [5]: 87% and 92%
- Population Hoechst High Intensity Objects (%) [5]: 0%
- Population Membrane Permeable-Phenotype (%) [5]: 1%
- Population Mitochondria Different-Phenotype (%) [5]: 0%
- Population Mitotic Cells (%) [5]: 60% and 51%
- Population Normal (%) [5]: 100% and 99%
- Population Pyknosed Nuclei (%) [5]: 6% and 5%
- Population Tubulin-Different-Phenotype (%) [5]: 87% and 91%
- Population Apoptotic (%) [6]: 48% and 28%
- Population Fragmented Nuclei (%) [6]: 2% and 7%
- Population Healthy Nuclei (%) [6]: 90% and 78%
- Population Hoechst High Intensity Objects (%) [6]: 0%
- Population Membrane Permeable-Phenotype (%) [6]: 0% and 4%
- Population Mitochondria Different-Phenotype (%) [6]: 0% and 4%
- Population Mitotic Cells (%) [6]: 51% and 71%
- Population Normal (%) [6]: 100%
- Population Pyknosed Nuclei (%) [6]: 6% and 13%

SMILES: CCCN(CCc1cccs1)[C@H]1CCc2c(O)cccc2C1 [ROTIGOTINE]
- Population Apoptotic (%) [1]: 46% and 66%
- Population Fragmented Nuclei (%) [1]: 6% and 13%
- Population Healthy Nuclei (%) [1]: 84% and 76%
- Population Hoechst High Intensity Objects (%) [1]: 0%
- Population Mitochondria Different-Phenotype (%) [1]: 0%
- Population Mitotic Cells (%) [1]: 53% and 33%
- Population Normal (%) [1]: 100%
- Population Pyknosed Nuclei (%) [1]: 9% and 10%
- Population Tubulin-Different-Phenotype (%) [1]: 86% and 34%
- Total Cell Count [1]: 30
- Population Apoptotic (%) [2]: 62% and 50%
- Population Healthy Nuclei (%) [2]: 84% and 60%
- Population Hoechst High Intensity Objects (%) [2]: 0%
- Population Membrane Permeable-Phenotype (%) [2]: 4% and 13%
- Population Mitochondria Different-Phenotype (%) [2]: 1% and 0%
- Population Mitotic Cells (%) [2]: 37% and 50%
- Population Normal (%) [2]: 100%
- Population Pyknosed Nuclei (%) [2]: 11% and 15%
- Population Apoptotic (%) [3]: 57% and 80%
- Population Fragmented Nuclei (%) [3]: 1% and 6%
- Population Healthy Nuclei (%) [3]: 89% and 82%
- Population Hoechst High Intensity Objects (%) [3]: 0%
- Population Membrane Permeable-Phenotype (%) [3]: 2%
- Population Mitochondria Different-Phenotype (%) [3]: 0%
- Population Mitotic Cells (%) [3]: 42% and 20%
- Population Normal (%) [3]: 100%
- Population Pyknosed Nuclei (%) [3]: 8% and 10%
- Population Tubulin-Different-Phenotype (%) [3]: 88% and 39%
- Population Apoptotic (%) [4]: 48% and 66%
- Population Healthy Nuclei (%) [4]: 83% and 75%
- Population Hoechst High Intensity Objects (%) [4]: 0%
- Population Membrane Permeable-Phenotype (%) [4]: 0% and 9%
- Population Mitochondria Different-Phenotype (%) [4]: 1% and 2%
- Population Mitotic Cells (%) [4]: 51% and 33%
- Population Normal (%) [4]: 100%
- Population Pyknosed Nuclei (%) [4]: 13% and 10%
- Population Tubulin-Different-Phenotype (%) [4]: 62% and 46%
- Population Apoptotic (%) [5]: 35% and 83%
- Population Healthy Nuclei (%) [5]: 90% and 76%
- Population Hoechst High Intensity Objects (%) [5]: 0% and 1%
- Population Membrane Permeable-Phenotype (%) [5]: 1% and 6%
- Population Mitochondria Different-Phenotype (%) [5]: 0% and 4%
- Population Normal (%) [5]: 99% and 98%
- Population Pyknosed Nuclei (%) [5]: 6% and 9%
- Population Tubulin-Different-Phenotype (%) [5]: 93% and 35%
- Population Apoptotic (%) [6]: 66% and 57%
- Population Fragmented Nuclei (%) [6]: 8% and 2%
- Population Healthy Nuclei (%) [6]: 75% and 90%
- Population Hoechst High Intensity Objects (%) [6]: 0%
- Population Membrane Permeable-Phenotype (%) [6]: 6% and 1%
- Population Mitochondria Different-Phenotype (%) [6]: 3% and 0%
- Population Mitotic Cells (%) [6]: 33% and 42%
- Population Normal (%) [6]: 100% and 99%
- Population Pyknosed Nuclei (%) [6]: 15% and 6%
- Population Tubulin-Different-Phenotype (%) [6]: 62% and 78%

SMILES: CC(C)N(CCCCOCC(=O)NS(C)(=O)=O)c1cnc(-c2ccccc2)c(-c2ccccc2)n1 [SELEXIPAG]
- Population Apoptotic (%) [1]: 100% and 38%
- Population Fragmented Nuclei (%) [1]: 14% and 4%
- Population Healthy Nuclei (%) [1]: 76% and 84%
- Population Hoechst High Intensity Objects (%) [1]: 0%
- Population Membrane Permeable-Phenotype (%) [1]: 0% and 1%
- Population Mitochondria Different-Phenotype (%) [1]: 6% and 0%
- Population Normal (%) [1]: 100% and 99%
- Population Pyknosed Nuclei (%) [1]: 9% and 11%
- Population Tubulin-Different-Phenotype (%) [1]: 81% and 85%
- Population Apoptotic (%) [2]: 33% and 45%
- Population Fragmented Nuclei (%) [2]: 11% and 3%
- Population Healthy Nuclei (%) [2]: 82% and 88%
- Population Hoechst High Intensity Objects (%) [2]: 0%
- Population Membrane Permeable-Phenotype (%) [2]: 2% and 1%
- Population Mitochondria Different-Phenotype (%) [2]: 0%
- Population Mitotic Cells (%) [2]: 66% and 54%
- Population Normal (%) [2]: 100% and 99%
- Population Pyknosed Nuclei (%) [2]: 6% and 8%
- Population Tubulin-Different-Phenotype (%) [2]: 97% and 87%
- Population Apoptotic (%) [3]: 50% and 46%
- Population Fragmented Nuclei (%) [3]: 5% and 2%
- Population Healthy Nuclei (%) [3]: 88% and 89%
- Population Hoechst High Intensity Objects (%) [3]: 0%
- Population Membrane Permeable-Phenotype (%) [3]: 3% and 1%
- Population Mitochondria Different-Phenotype (%) [3]: 0%
- Population Mitotic Cells (%) [3]: 50% and 53%
- Population Normal (%) [3]: 100%
- Population Pyknosed Nuclei (%) [3]: 5% and 8%
- Population Tubulin-Different-Phenotype (%) [3]: 84% and 91%
- Population Apoptotic (%) [4]: 75% and 46%
- Population Healthy Nuclei (%) [4]: 73% and 89%
- Population Hoechst High Intensity Objects (%) [4]: 0%
- Population Membrane Permeable-Phenotype (%) [4]: 0% and 1%
- Population Mitochondria Different-Phenotype (%) [4]: 0%
- Population Mitotic Cells (%) [4]: 25% and 53%
- Population Normal (%) [4]: 100% and 99%
- Population Pyknosed Nuclei (%) [4]: 6%
- Population Tubulin-Different-Phenotype (%) [4]: 100% and 94%
- Population Apoptotic (%) [5]: 22% and 50%
- Population Healthy Nuclei (%) [5]: 67% and 94%
- Population Hoechst High Intensity Objects (%) [5]: 0%
- Population Membrane Permeable-Phenotype (%) [5]: 0% and 1%
- Population Mitochondria Different-Phenotype (%) [5]: 0%
- Population Mitotic Cells (%) [5]: 77% and 50%
- Population Normal (%) [5]: 100%
- Population Tubulin-Different-Phenotype (%) [5]: 85% and 93%
- Population Apoptotic (%) [6]: 36% and 56%
- Population Fragmented Nuclei (%) [6]: 6% and 4%
- Population Healthy Nuclei (%) [6]: 83% and 90%
- Population Hoechst High Intensity Objects (%) [6]: 0%
- Population Membrane Permeable-Phenotype (%) [6]: 1%
- Population Mitochondria Different-Phenotype (%) [6]: 0%
- Population Mitotic Cells (%) [6]: 63% and 43%
- Population Normal (%) [6]: 100% and 99%
- Population Pyknosed Nuclei (%) [6]: 9% and 4%
- Population Tubulin-Different-Phenotype (%) [6]: 97% and 94%
